Measurements from ChEMBL document CHEMBL3627681, “Synthesis and biological evaluation of 1,3-diaryl pyrazole derivatives as potential antibacterial and anti-inflammatory agents” (2015).
In brackets after ≈: the same amount, converted by molar mass.

Test system: Staphylococcus aureus
Assay: Ratio of gatifloxacin MIC to compound MIC for quinolone-resistant Staphylococcus aureus CCARM 3519 after 24 hrs by two-fold serial dilution method
Format: functional
Conditions: not given

Q: With `N=C(N)N/N=C/c1cn(-c2ccc([N+](=O)[O-])cc2[N+](=O)[O-])nc1-c1ccc(Cl)cc1` as the compound, how does the Ratio read?
A: The Ratio was 2.

Q: How did the Ratio turn out when `Cc1ccc(-c2nn(-c3ccc([N+](=O)[O-])cc3[N+](=O)[O-])cc2/C=N/NC(=N)N)cc1` was run?
A: Its Ratio is 2.

Test system: Staphylococcus aureus
Assay: Antibacterial activity against quinolone-resistant Staphylococcus aureus CCARM 3519 after 24 hrs by two-fold serial dilution method
Format: functional
Conditions: CCARM 3519, 24 h
Method in brief: (§1)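 Broth microdilution in Mueller-Hinton broth. Bacteria grown to mid-log phase, diluted 1000-fold, and inoculated at 10⁵ CFU/mL. Test compounds in DMSO, final DMSO not above 0.05%, final concentrations 64-0.5 µg/mL. Incubation 24 h at 37 °C, growth read as absorbance at 650 nm. MIC taken as the lowest concentration giving complete growth inhibition. Run three times.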

Q: `N=C(N)N/N=C/c1cn(-c2ccc([N+](=O)[O-])cc2[N+](=O)[O-])nc1-c1ccc(Cl)cc1` was tested. Which MIC did it give?
A: The MIC was 2 µg/mL (≈ 4.66 µM).

Q: How did the MIC turn out when `Cc1ccc(-c2nn(-c3ccc([N+](=O)[O-])cc3[N+](=O)[O-])cc2/C=N/NC(=N)N)cc1` was run?
A: Its MIC is 2 µg/mL (≈ 4.9 µM).

Test system: Staphylococcus aureus
Assay: Ratio of gatifloxacin MIC to compound MIC for quinolone-resistant Staphylococcus aureus CCARM 3505 after 24 hrs by two-fold serial dilution method
Format: functional
Conditions: not given

Q: With `N=C(N)N/N=C/c1cn(-c2ccc([N+](=O)[O-])cc2[N+](=O)[O-])nc1-c1ccc(Cl)cc1` as the compound, how does the Ratio read?
A: Its Ratio is 4.

Test system: Mus musculus
Assay: Antiinflammatory activity in mouse assessed as inhibition of xylene-induced ear edema at 50 mg/kg, ip administered 30 mins before xylene challenge relative to control
Format: functional
Conditions: not given
Method in brief: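 Mice received compound freshly dissolved in DMSO, 50 mg/kg ip at 0.05 mL/20 g body weight; vehicle controls got DMSO alone. After 30 min, 20 µL xylene was applied to the right ear. After a further 30 min, 7 mm plugs were cut from treated and untreated ears and edema taken as their weight difference. Result is % edema reduction versus vehicle controls.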

Q: How did the inhibition in vivo at 50 mg/kg turn out when `N=C(N)N/N=C/c1cn(-c2ccc([N+](=O)[O-])cc2[N+](=O)[O-])nc1-c1ccc(Cl)cc1` was run?
A: Its inhibition in vivo at 50 mg/kg is 71.5%.

Q: For `Cc1ccc(-c2nn(-c3ccc([N+](=O)[O-])cc3[N+](=O)[O-])cc2/C=N/NC(=N)N)cc1`, which inhibition in vivo at 50 mg/kg is on record?
A: The inhibition in vivo at 50 mg/kg was 87.4%.

Test system: Staphylococcus aureus
Assay: Antibacterial activity against methicillin-resistant Staphylococcus aureus CCARM 3506 after 24 hrs by two-fold serial dilution method
Format: functional
Conditions: CCARM 3506, 24 h
Method in brief: as §1

Q: For `N=C(N)N/N=C/c1cn(-c2ccc([N+](=O)[O-])cc2[N+](=O)[O-])nc1-c1ccc(Cl)cc1`, which MIC is on record?
A: The MIC was 2 µg/mL (≈ 4.66 µM).

Q: How did the MIC turn out when `Cc1ccc(-c2nn(-c3ccc([N+](=O)[O-])cc3[N+](=O)[O-])cc2/C=N/NC(=N)N)cc1` was run?
A: The MIC was 2 µg/mL (≈ 4.9 µM).

Test system: Staphylococcus aureus
Assay: Antibacterial activity against Staphylococcus aureus 209 after 24 hrs by two-fold serial dilution method
Format: functional
Conditions: Staphylococcus aureus, 209, 24 h
Method in brief: as §1

Q: How did the MIC turn out when `N=C(N)N/N=C/c1cn(-c2ccc([N+](=O)[O-])cc2[N+](=O)[O-])nc1-c1ccc(Cl)cc1` was run?
A: Its MIC is 2 µg/mL (≈ 4.66 µM).

Q: How did the MIC turn out when `Cc1ccc(-c2nn(-c3ccc([N+](=O)[O-])cc3[N+](=O)[O-])cc2/C=N/NC(=N)N)cc1` was run?
A: Its MIC is 2 µg/mL (≈ 4.9 µM).

Test system: Pseudomonas aeruginosa
Assay: Antibacterial activity against Pseudomonas aeruginosa 2004 after 24 hrs by two-fold serial dilution method
Format: functional
Conditions: Pseudomonas aeruginosa, 2004, 24 h
Method in brief: (§2)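 Broth microdilution in Mueller-Hinton broth over final concentrations of 64–0.5. Bacteria were grown to mid-log phase and diluted 1000-fold, then inoculated at 10⁵ CFU/mL. Compounds were dissolved in DMSO, with final DMSO at most 0.05%. Plates were incubated 24 h at 37 °C and growth read as absorbance at 650 nm. MIC is the concentration giving complete growth inhibition. Three independent runs.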

Q: For `N=C(N)N/N=C/c1cn(-c2ccc([N+](=O)[O-])cc2[N+](=O)[O-])nc1-c1ccc(Cl)cc1`, which MIC is on record?
A: The MIC was greater than 64 µg/mL.

Q: `Cc1ccc(-c2nn(-c3ccc([N+](=O)[O-])cc3[N+](=O)[O-])cc2/C=N/NC(=N)N)cc1` was tested. Which MIC did it give?
A: Its MIC is greater than 64 µg/mL.

Test system: Staphylococcus aureus
Assay: Antibacterial activity against methicillin-resistant Staphylococcus aureus CCARM 3167 after 24 hrs by two-fold serial dilution method
Format: functional
Conditions: CCARM 3167, 24 h
Method in brief: as §1

Q: Which MIC does the source give for `N=C(N)N/N=C/c1cn(-c2ccc([N+](=O)[O-])cc2[N+](=O)[O-])nc1-c1ccc(Cl)cc1` here?
A: Its MIC is 2 µg/mL (≈ 4.66 µM).

Q: With `Cc1ccc(-c2nn(-c3ccc([N+](=O)[O-])cc3[N+](=O)[O-])cc2/C=N/NC(=N)N)cc1` as the compound, how does the MIC read?
A: Its MIC is 2 µg/mL (≈ 4.9 µM).

Test system: Escherichia coli
Assay: Antibacterial activity against Escherichia coli CCARM 1356 after 24 hrs by two-fold serial dilution method
Format: functional
Conditions: CCARM 1356, 24 h
Method in brief: as §2

Q: With `N=C(N)N/N=C/c1cn(-c2ccc([N+](=O)[O-])cc2[N+](=O)[O-])nc1-c1ccc(Cl)cc1` as the compound, how does the MIC read?
A: Its MIC is 8 µg/mL (≈ 18.7 µM).

Q: How did the MIC turn out when `Cc1ccc(-c2nn(-c3ccc([N+](=O)[O-])cc3[N+](=O)[O-])cc2/C=N/NC(=N)N)cc1` was run?
A: Its MIC is 4 µg/mL (≈ 9.79 µM).

Test system: Staphylococcus aureus
Assay: Antibacterial activity against Staphylococcus aureus RN4220 after 24 hrs by two-fold serial dilution method
Format: functional
Conditions: RN4220, 24 h
Method in brief: as §1

Q: Which MIC does the source give for `N=C(N)N/N=C/c1cn(-c2ccc([N+](=O)[O-])cc2[N+](=O)[O-])nc1-c1ccc(Cl)cc1` here?
A: The MIC was 2 µg/mL (≈ 4.66 µM).

Q: Which MIC does the source give for `Cc1ccc(-c2nn(-c3ccc([N+](=O)[O-])cc3[N+](=O)[O-])cc2/C=N/NC(=N)N)cc1` here?
A: Its MIC is 2 µg/mL (≈ 4.9 µM).

Test system: Staphylococcus aureus
Assay: Antibacterial activity against quinolone-resistant Staphylococcus aureus CCARM 3505 after 24 hrs by two-fold serial dilution method
Format: functional
Conditions: CCARM 3505, 24 h
Method in brief: as §1

Q: For `N=C(N)N/N=C/c1cn(-c2ccc([N+](=O)[O-])cc2[N+](=O)[O-])nc1-c1ccc(Cl)cc1`, which MIC is on record?
A: Its MIC is 2 µg/mL (≈ 4.66 µM).

Q: Which MIC does the source give for `Cc1ccc(-c2nn(-c3ccc([N+](=O)[O-])cc3[N+](=O)[O-])cc2/C=N/NC(=N)N)cc1` here?
A: The MIC was 2 µg/mL (≈ 4.9 µM).

Test system: Streptococcus mutans
Assay: Antibacterial activity against Streptococcus mutans 3065 after 24 hrs by two-fold serial dilution method
Format: functional
Conditions: Streptococcus mutans, 3065, 24 h
Method in brief: as §2

Q: With `N=C(N)N/N=C/c1cn(-c2ccc([N+](=O)[O-])cc2[N+](=O)[O-])nc1-c1ccc(Cl)cc1` as the compound, how does the MIC read?
A: The MIC was 4 µg/mL (≈ 9.33 µM).

Q: With `Cc1ccc(-c2nn(-c3ccc([N+](=O)[O-])cc3[N+](=O)[O-])cc2/C=N/NC(=N)N)cc1` as the compound, how does the MIC read?
A: The MIC was 4 µg/mL (≈ 9.79 µM).

Test system: Staphylococcus aureus
Assay: Ratio of moxifloxacin MIC to compound MIC for quinolone-resistant Staphylococcus aureus CCARM 3519 after 24 hrs by two-fold serial dilution method
Format: functional
Conditions: not given

Q: `N=C(N)N/N=C/c1cn(-c2ccc([N+](=O)[O-])cc2[N+](=O)[O-])nc1-c1ccc(Cl)cc1` was tested. Which Ratio did it give?
A: Its Ratio is 2.

Q: With `Cc1ccc(-c2nn(-c3ccc([N+](=O)[O-])cc3[N+](=O)[O-])cc2/C=N/NC(=N)N)cc1` as the compound, how does the Ratio read?
A: The Ratio was 2.

Test system: Escherichia coli
Assay: Ratio of moxifloxacin MIC to compound MIC for Escherichia coli CCARM 1356 after 24 hrs by two-fold serial dilution method
Format: functional
Conditions: not given

Q: With `N=C(N)N/N=C/c1cn(-c2ccc([N+](=O)[O-])cc2[N+](=O)[O-])nc1-c1ccc(Cl)cc1` as the compound, how does the Ratio read?
A: The Ratio was 16.

Test system: Candida albicans
Assay: Antifungal activity against Candida albicans 7535 by two-fold serial dilution method
Format: functional
Conditions: not given

Q: How did the MIC turn out when `N=C(N)N/N=C/c1cn(-c2ccc([N+](=O)[O-])cc2[N+](=O)[O-])nc1-c1ccc(Cl)cc1` was run?
A: The MIC was 2 µg/mL (≈ 4.66 µM).

Q: Which MIC does the source give for `Cc1ccc(-c2nn(-c3ccc([N+](=O)[O-])cc3[N+](=O)[O-])cc2/C=N/NC(=N)N)cc1` here?
A: The MIC was 2 µg/mL (≈ 4.9 µM).

Test system: Salmonella typhimurium
Assay: Antibacterial activity against Salmonella typhimurium 2421 after 24 hrs by two-fold serial dilution method
Format: functional, Salmonella enterica subsp. enterica serovar Typhimurium
Conditions: Salmonella enterica, 2421, 24 h
Method in brief: as §2

Q: For `N=C(N)N/N=C/c1cn(-c2ccc([N+](=O)[O-])cc2[N+](=O)[O-])nc1-c1ccc(Cl)cc1`, which MIC is on record?
A: The MIC was 4 µg/mL (≈ 9.33 µM).

Q: `Cc1ccc(-c2nn(-c3ccc([N+](=O)[O-])cc3[N+](=O)[O-])cc2/C=N/NC(=N)N)cc1` was tested. Which MIC did it give?
A: The MIC was 4 µg/mL (≈ 9.79 µM).

Test system: Staphylococcus aureus
Assay: Antibacterial activity against Staphylococcus aureus 503 after 24 hrs by two-fold serial dilution method
Format: functional
Conditions: Staphylococcus aureus, 503, 24 h
Method in brief: as §1

Q: With `N=C(N)N/N=C/c1cn(-c2ccc([N+](=O)[O-])cc2[N+](=O)[O-])nc1-c1ccc(Cl)cc1` as the compound, how does the MIC read?
A: Its MIC is 2 µg/mL (≈ 4.66 µM).

Q: How did the MIC turn out when `Cc1ccc(-c2nn(-c3ccc([N+](=O)[O-])cc3[N+](=O)[O-])cc2/C=N/NC(=N)N)cc1` was run?
A: Its MIC is 2 µg/mL (≈ 4.9 µM).

Test system: Pseudomonas aeruginosa
Assay: Antibacterial activity against Pseudomonas aeruginosa 2742 after 24 hrs by two-fold serial dilution method
Format: functional
Conditions: Pseudomonas aeruginosa, 2742, 24 h
Method in brief: as §2

Q: Which MIC does the source give for `N=C(N)N/N=C/c1cn(-c2ccc([N+](=O)[O-])cc2[N+](=O)[O-])nc1-c1ccc(Cl)cc1` here?
A: Its MIC is greater than 64 µg/mL.

Q: With `Cc1ccc(-c2nn(-c3ccc([N+](=O)[O-])cc3[N+](=O)[O-])cc2/C=N/NC(=N)N)cc1` as the compound, how does the MIC read?
A: The MIC was greater than 64 µg/mL.

Test system: Staphylococcus aureus
Assay: Ratio of moxifloxacin MIC to compound MIC for quinolone-resistant Staphylococcus aureus CCARM 3505 after 24 hrs by two-fold serial dilution method
Format: functional
Conditions: not given

Q: How did the Ratio turn out when `N=C(N)N/N=C/c1cn(-c2ccc([N+](=O)[O-])cc2[N+](=O)[O-])nc1-c1ccc(Cl)cc1` was run?
A: The Ratio was 2.

Q: How did the Ratio turn out when `Cc1ccc(-c2nn(-c3ccc([N+](=O)[O-])cc3[N+](=O)[O-])cc2/C=N/NC(=N)N)cc1` was run?
A: Its Ratio is 2.

Test system: Escherichia coli
Assay: Antibacterial activity against Escherichia coli KCTC 1924 after 24 hrs by two-fold serial dilution method
Format: functional
Conditions: KCTC 1924, 24 h
Method in brief: as §2

Q: With `N=C(N)N/N=C/c1cn(-c2ccc([N+](=O)[O-])cc2[N+](=O)[O-])nc1-c1ccc(Cl)cc1` as the compound, how does the MIC read?
A: The MIC was 2 µg/mL (≈ 4.66 µM).

Q: How did the MIC turn out when `Cc1ccc(-c2nn(-c3ccc([N+](=O)[O-])cc3[N+](=O)[O-])cc2/C=N/NC(=N)N)cc1` was run?
A: Its MIC is 2 µg/mL (≈ 4.9 µM).
